Experimental data reported in ChEMBL document CHEMBL1130136, “Novel biological response modifiers: phthalimides with tumor necrosis factor-alpha production-regulating activity” (J Med Chem, 1997).
In brackets after ≈: the same amount, converted by molar mass.

Legend:
HL-60 [1] = assay: Amount of tumor necrosis factor-alpha produced by human leukemia cell line (HL-60) stimulated with 10 nM12-O-tetradecanoylphorbol 13-acetate (TPA) at 0.3 uM, measured by ELISA; assay type: functional
Outline: (§1)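 HL-60 cells (2.5 × 10⁵ in 0.5 mL, i.e. 5 × 10⁵/mL), growing exponentially in RPMI1640 + 10% FBS, were exposed to 10 nM TPA or 50 nM OA together with 0.3 μM test compound for 16 h at 37 °C. Secreted TNF-α was quantified by ELISA and expressed as % of inducer-alone production. Each run was done in duplicate or triplicate (mean taken) and repeated at least three times.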

HL-60 [2] = assay: Inhibition of 50 nM okadaic acid induced tumor necrosis factor-alpha production in human leukemia cell line (HL-60) by 0.3 uM.; assay type: functional; outline: as §1
HL-60 [3] = assay: Tumor necrosis factor-alpha production in human leukemia cell line (HL-60) stimulated with 10 nM 12-O-tetradecanoylphorbol 13-acetate (TPA) at 30 uMolar.; assay type: functional
Outline: (§2)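 HL-60 cells at 5 × 10⁵/mL in RPMI1640 + 10% FBS were co-treated with 30 μM test compound and either 10 nM TPA or 50 nM OA for 16 h at 37 °C. Culture-medium TNF-α was measured by ELISA and expressed as % of inducer-alone control. Cell counts were taken at harvest. Assays were run in duplicate or triplicate (mean taken), at least three times.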

HL-60 [4] = assay: Tumor necrosis factor-alpha production in human leukemia cell line (HL-60) stimulated with 50 nM okadaic acid (OA), at 30 uMolar.; assay type: functional; outline: as §2
WI-38 [5] = assay: In vitro cytotoxicity against human embryonic lung fibroblast WI-38 cells.; assay type: functional, cell-based
Outline: (§3)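 WI-38 human embryonic lung fibroblasts (5 × 10³ cells/well) in RPMI1640 + 10% FCS were exposed to graded concentrations of compound for 48 h at 37 °C. Viability was read by WST-1 with 1-methoxy PMS (2 h, 37 °C; absorbance at 450 nm). IC50 was reported in μg/mL, with the μM equivalent in parentheses.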

WI-38 [6] = assay: The cytotoxicity of the compounds assessed using human embryonic lung fibroblast WI-38 cells at (25 micro M); assay type: functional, cell-based; outline: as §3
WI-38 [7] = assay: The cytotoxicity of the compounds assessed using human embryonic lung fibroblast WI-38 cells at (8 micro M); assay type: functional, cell-based; outline: as §3
WI-38 [8] = assay: The cytotoxicity of the compounds assessed using human embryonic lung fibroblast WI-38 cells at (95 micro M); assay type: functional, cell-based; outline: as §3
WI-38 [9] = assay: The cytotoxicity of the compounds assessed using human embryonic lung fibroblast WI-38 cells at (40 micro M); assay type: functional, cell-based; outline: as §3
WI-38 [10] = assay: The cytotoxicity of the compounds assessed using human embryonic lung fibroblast WI-38 cells at (2.6 micro M).; assay type: functional, cell-based; outline: as §3
WI-38 [11] = assay: The cytotoxicity of the compounds assessed using human embryonic lung fibroblast WI-38 cells at (87 micro M); assay type: functional, cell-based; outline: as §3
HL-60 [12] = assay: Amount of tumor necrosis factor-alpha produced in human leukemia cell line (HL-60) stimulated with 10 nM12-O-tetradecanoylphorbol 13-acetate (TPA) at 0.3 micro M, measured by ELISA.; assay type: functional; outline: as §1
WI-38 [13] = assay: The cytotoxicity of the compounds assessed using human embryonic lung fibroblast WI-38 cells at (2.3 micro M); assay type: functional, cell-based; outline: as §3
HL-60 [14] = assay: Amount of tumor necrosis factor-alpha produced by human leukemia cell line (HL-60) stimulated with 50 nM okadaic acid (OA), at 0.3 uM, measured by ELISA.; assay type: functional; outline: as §1
WI-38 [15] = assay: The cytotoxicity of the compounds assessed using human embryonic lung fibroblast WI-38 cells at (83 micro M); assay type: functional, cell-based; outline: as §3
WI-38 [16] = assay: The cytotoxicity of the compounds assessed using human embryonic lung fibroblast WI-38 cells at (97 micro M); assay type: functional, cell-based; outline: as §3
WI-38 [17] = assay: The cytotoxicity of the compounds assessed using human embryonic lung fibroblast WI-38 cells at (99 micro M); assay type: functional, cell-based; outline: as §3

## C[C@@H](c1ccc([N+](=O)[O-])cc1)N1C(=O)c2c(F)c(F)c(F)c(F)c2C1=O
HL-60 [1]
  Amount of TNF-alpha: 268%
HL-60 [2]
  Amount of TNF-alpha: 32%

## O=C1c2ccccc2C(=O)N1c1ccccc1-c1ccccc1
HL-60 [3]
  Amount of TNF-alpha: 262%
HL-60 [4]
  Amount of TNF-alpha: 40%
WI-38 [5]
  IC50: > 100 µg/mL

## COc1ccccc1N1C(=O)c2ccccc2C1=O
HL-60 [3]
  Amount of TNF-alpha: 95%
HL-60 [4]
  Amount of TNF-alpha: 21%
WI-38 [5]
  IC50: > 100 µg/mL

## CC(C)c1cccc(C(C)C)c1N1C(=O)c2cccc(N)c2C1=O
HL-60 [3]
  Amount of TNF-alpha: 248%
HL-60 [4]
  Amount of TNF-alpha: 21%
WI-38 [6]
  IC50: 8.1 µg/mL (≈ 25.1 µM)

## CC(C)c1ccccc1N1C(=O)c2ccccc2C1=O
HL-60 [3]
  Amount of TNF-alpha: 158%
HL-60 [4]
  Amount of TNF-alpha: 105%
WI-38 [5]
  IC50: > 100 µg/mL

## C[C@H](c1cccc2ccccc12)N1C(=O)c2c(F)c(F)c(F)c(F)c2C1=O
HL-60 [1]
  Amount of TNF-alpha: 100%
HL-60 [2]
  Amount of TNF-alpha: 2%
WI-38 [7]
  IC50: 2.8 µg/mL (≈ 7.5 µM)

## CC(=O)Nc1ccc([C@@H](C)N2C(=O)c3c(F)c(F)c(F)c(F)c3C2=O)cc1
HL-60 [1]
  Amount of TNF-alpha: 220%
HL-60 [2]
  Amount of TNF-alpha: 55%

## O=C1c2ccccc2C(=O)N1c1ccccc1[N+](=O)[O-]
HL-60 [3]
  Amount of TNF-alpha: 89%
HL-60 [4]
  Amount of TNF-alpha: 53%
WI-38 [5]
  IC50: > 100 µg/mL

## C[C@H](C1CCCCC1)N1C(=O)c2c(F)c(F)c(F)c(F)c2C1=O
HL-60 [1]
  Amount of TNF-alpha: 98%
HL-60 [2]
  Amount of TNF-alpha: 10%
WI-38 [5]
  IC50: > 100 µg/mL

## CC(C)c1cccc(C(C)C)c1N1C(=O)c2ccccc2C1=S
HL-60 [3]
  Amount of TNF-alpha: 1252%
HL-60 [4]
  Amount of TNF-alpha: 0%
WI-38 [8]
  IC50: 30.8 µg/mL (≈ 95.2 µM)

## CC/N=C1\c2ccccc2C(=O)N1c1c(C(C)C)cccc1C(C)C
HL-60 [3]
  Amount of TNF-alpha: 138%
HL-60 [4]
  Amount of TNF-alpha: 75%

## C[C@H](c1ccccc1)N1C(=O)c2c(F)c(F)c(F)c(F)c2C1=O
HL-60 [1]
  Amount of TNF-alpha: 97%
HL-60 [2]
  Amount of TNF-alpha: 2%
WI-38 [9]
  IC50: 12.8 µg/mL (≈ 39.6 µM)

## O=C1c2c(F)c(F)c(F)c(F)c2C(=O)N1C1Cc2ccccc2C1
HL-60 [1]
  Amount of TNF-alpha: 104%
HL-60 [2]
  Amount of TNF-alpha: 43%
WI-38 [10]
  IC50: 0.9 µg/mL (≈ 2.68 µM)

## O=C1c2c(F)c(F)c(F)c(F)c2C(=O)N1[C@@H]1CCc2ccccc21
HL-60 [1]
  Amount of TNF-alpha: 233%
HL-60 [2]
  Amount of TNF-alpha: 43%
WI-38 [11]
  IC50: 30.3 µg/mL (≈ 90.4 µM)

## Cc1ccccc1N1C(=O)c2ccccc2C1=O
HL-60 [3]
  Amount of TNF-alpha: 100%
HL-60 [4]
  Amount of TNF-alpha: 68%
WI-38 [5]
  IC50: > 100 µg/mL

## CC(C)c1cccc(C(C)C)c1N1C(=O)c2c(F)c(F)c(F)c(F)c2C1=O
HL-60 [12]
  Amount of TNF-alpha: 375%
WI-38 [13]
  IC50: 0.9 µg/mL (≈ 2.37 µM)
HL-60 [14]
  Amount of TNF-alpha: 0%

## C/N=C1\c2ccccc2C(=O)N1c1c(C(C)C)cccc1C(C)C
HL-60 [3]
  Amount of TNF-alpha: 134%
HL-60 [4]
  Amount of TNF-alpha: 37%

## C[C@@H](c1ccccc1)N1C(=O)c2c(F)c(F)c(F)c(F)c2C1=O
HL-60 [1]
  Amount of TNF-alpha: 143%
HL-60 [2]
  Amount of TNF-alpha: 70%
WI-38 [15]
  IC50: 26.8 µg/mL (≈ 82.9 µM)

## C[C@H](c1ccc(N)cc1)N1C(=O)c2c(F)c(F)c(F)c(F)c2C1=O
HL-60 [1]
  Amount of TNF-alpha: 241%
HL-60 [2]
  Amount of TNF-alpha: 27%

## Cc1cccc(C(C)C)c1N1C(=O)c2ccccc2C1=O
HL-60 [3]
  Amount of TNF-alpha: 234%
HL-60 [4]
  Amount of TNF-alpha: 33%
WI-38 [16]
  IC50: 28.1 µg/mL (≈ 101 µM)

## CCc1cccc(C)c1N1C(=O)c2ccccc2C1=O
HL-60 [3]
  Amount of TNF-alpha: 188%
HL-60 [4]
  Amount of TNF-alpha: 82%
WI-38 [17]
  IC50: 26.2 µg/mL (≈ 98.8 µM)

## O=C1c2ccccc2C(=O)N1c1ccccc1 [N-PHENYL-PHTHALIMIDE]
HL-60 [3]
  Amount of TNF-alpha: 100%
HL-60 [4]
  Amount of TNF-alpha: 61%
WI-38 [5]
  IC50: > 100 µg/mL

## CCCCCc1ccccc1N1C(=O)c2ccccc2C1=O
HL-60 [3]
  Amount of TNF-alpha: 151%
HL-60 [4]
  Amount of TNF-alpha: 35%
WI-38 [5]
  IC50: > 100 µg/mL

## C[C@H](c1ccc([N+](=O)[O-])cc1)N1C(=O)c2c(F)c(F)c(F)c(F)c2C1=O
HL-60 [1]
  Amount of TNF-alpha: 239%
HL-60 [2]
  Amount of TNF-alpha: 27%
